Target: T1, recombinant mouse Nape-pld (Mus musculus, UniProt Q8BH82)
T1 sequence (Q8BH82 1-396): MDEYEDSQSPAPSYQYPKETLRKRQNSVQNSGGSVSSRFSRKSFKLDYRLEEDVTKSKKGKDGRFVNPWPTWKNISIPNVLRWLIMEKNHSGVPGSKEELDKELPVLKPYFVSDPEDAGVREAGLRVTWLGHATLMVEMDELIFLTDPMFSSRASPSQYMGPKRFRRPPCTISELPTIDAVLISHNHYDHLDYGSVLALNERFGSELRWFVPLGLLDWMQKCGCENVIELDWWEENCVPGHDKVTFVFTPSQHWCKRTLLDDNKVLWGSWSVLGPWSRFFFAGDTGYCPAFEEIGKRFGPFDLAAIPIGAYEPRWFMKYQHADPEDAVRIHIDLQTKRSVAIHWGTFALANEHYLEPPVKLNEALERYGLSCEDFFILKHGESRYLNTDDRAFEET
Test: VU534 competition assays with compounds known to bind Nape-pld
Format: biochemical
Details: for Effect on Nape-pld activity (compound alone): in presence of 0.4% NOG, 100 μM PE, 1 mM DCA
Outline: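 Enzyme (final 0.4 μg, 50 mM Tris, 0.4% N-octylglucoside) was preincubated with vehicle or a competitor for 30 min: dioleoyl-PE 100 μM, deoxycholic acid 1 mM, bithionol 3 μM or LEI-401 30 μM. Alternatively, 15 μM of an analog was used for 5 min. Graded test compound followed for 60 min, then flame-NAPE (0.5 μM) plus N-oleoyl-PE (9.5 μM). The 5-min fluorescence change was normalized to vehicle, 0 μM.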

SMILES	Effect on ability of 5 μM VU534 to activate Nape-pld (graded concentrations of LEI-401 or VU233, flame-NAPE (Figure S5))	Effect on Nape-pld activity (compound alone)
O=C(NCC1CC1)c1cc(N2CC[C@H](O)C2)nc(N2CCC[C@@H](c3ccccc3)C2)n1 [LEI-401]	reduced the ability of 5 μM VU534 to activate Nape-pld in a concentration-dependent manner	
CCCCCCCC/C=C\CCCCCCCC(=O)OC[C@H](COP(=O)(O)OCCN)OC(=O)CCCCCCC/C=C\CCCCCCCC [PE, dioleoylphosphatidylethanolamine]		slight, but nonsignificant trend for inhibition
C[C@H](CCC(=O)O)[C@H]1CC[C@H]2[C@@H]3CC[C@@H]4C[C@H](O)CC[C@]4(C)[C@H]3C[C@H](O)[C@]12C [DCA, deoxycholic acid]		slight, but nonsignificant trend for inhibition
